Reference: ChEMBL document CHEMBL4819134, “Design, synthesis and biological evaluation of imidazopyridazine derivatives containing isoquinoline group as potent MNK1/2 inhibitors” (Bioorg Med Chem, 2021)

What was measured:
[1] = target: T1, MAP kinase-interacting serine/threonine-protein kinase 1 (Homo sapiens, UniProt Q9BUB5); assay: Inhibition of N-terminal GST-fused human full length recombinant MNK1 (1 to 424 residues) expressed in baculovirus-infected Sf21 cells using TATKSGSTTKNR as substrate preincubated with enzyme and substrate for 10 mins followed by ATP addition and measured after 40 mins by ADP-glo luminescence assay
Target sequence in this assay (Q9BUB5 whole entry, the tested form may be a part): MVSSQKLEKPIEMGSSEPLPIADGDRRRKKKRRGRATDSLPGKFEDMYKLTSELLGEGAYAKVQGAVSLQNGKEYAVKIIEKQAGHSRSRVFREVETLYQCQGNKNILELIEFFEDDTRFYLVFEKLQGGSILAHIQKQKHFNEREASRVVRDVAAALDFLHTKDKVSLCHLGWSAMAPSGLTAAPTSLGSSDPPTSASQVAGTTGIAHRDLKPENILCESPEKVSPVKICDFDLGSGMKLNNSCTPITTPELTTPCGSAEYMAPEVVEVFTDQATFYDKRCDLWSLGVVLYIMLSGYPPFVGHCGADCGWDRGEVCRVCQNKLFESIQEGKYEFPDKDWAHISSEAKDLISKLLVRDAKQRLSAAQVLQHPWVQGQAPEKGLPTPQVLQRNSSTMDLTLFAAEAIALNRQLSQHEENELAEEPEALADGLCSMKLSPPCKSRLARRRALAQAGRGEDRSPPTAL

[2] = target: T2, MAP kinase-interacting serine/threonine-protein kinase 2 (Homo sapiens, UniProt Q9HBH9); assay: Inhibition of N-terminal GST-fused human full length recombinant MNK2 (1 to 465 residues) expressed in baculovirus-infected Sf21 cells using TATKSGSTTKNR as substrate preincubated with enzyme and substrate for 10 mins followed by ATP addition and measured after 40 mins by ADP-glo luminescence assay
Target sequence in this assay (Q9HBH9 whole entry, the tested form may be a part): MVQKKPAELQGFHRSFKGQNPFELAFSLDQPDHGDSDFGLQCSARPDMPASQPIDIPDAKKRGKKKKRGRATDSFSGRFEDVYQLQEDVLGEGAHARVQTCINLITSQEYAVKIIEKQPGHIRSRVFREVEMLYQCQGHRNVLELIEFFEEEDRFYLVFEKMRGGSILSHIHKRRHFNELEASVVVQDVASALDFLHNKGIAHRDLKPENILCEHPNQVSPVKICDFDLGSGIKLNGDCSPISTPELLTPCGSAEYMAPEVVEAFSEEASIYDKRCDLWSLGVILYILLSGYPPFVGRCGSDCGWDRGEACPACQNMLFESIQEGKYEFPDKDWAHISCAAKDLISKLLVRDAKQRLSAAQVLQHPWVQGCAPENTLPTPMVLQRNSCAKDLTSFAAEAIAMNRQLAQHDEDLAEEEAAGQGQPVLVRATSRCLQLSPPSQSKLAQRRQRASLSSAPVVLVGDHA

TMD8 [3] = assay: Antiproliferative activity against human TMD8 cells assessed as reduction in cell viability incubated for 72 hrs by MTT assay; type: functional, cell-based; conditions: TMD8, 72 h
Summary of the method: (§1)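 Lymphoma cells seeded and grown 12 h, then exposed to serial compound concentrations in medium with 1‰ DMSO, each in triplicate, for 72 h. DMSO-only control. Viability read by MTT and normalized to DMSO control. IC50 derived by Logit method, mean ± SD of three independent determinations.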

DOHH-2 = assay: Antiproliferative activity against human DOHH-2 cells assessed as reduction in cell viability incubated for 72 hrs by MTT assay; type: functional, cell-based; conditions: DOHH-2, 72 h; summary of the method: as §1
[4] = target: T1, MAP kinase-interacting serine/threonine-protein kinase 1; conditions: Sf21, dose 500.0 nM, time 50.0 min
Target sequence in this assay (Q9BUB5 whole entry, looked up, the tested form may be a part): as the sequence (Q9BUB5 whole entry, the tested form may be a part) above

[5] = target: T2, MAP kinase-interacting serine/threonine-protein kinase 2; conditions: Sf21, dose 500.0 nM, time 50.0 min
Target sequence in this assay (Q9HBH9 whole entry, looked up, the tested form may be a part): as the sequence (Q9HBH9 whole entry, the tested form may be a part) above

TMD8 [6] = assay: Induction of apoptosis in human TMD8 cells assessed as early apoptotic cells at 0.5 uM incubated for 24 hrs by AnnexinV-FITC/PE staining based flow cytometry (reference value: 4.35%); type: functional
Summary of the method: (§2)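 TMD-8 cells seeded at 1 × 10^5 per 2 mL well and treated 24 h at 0.25, 0.5 or 1 μM, with DMSO control. Cells washed twice in cold PBS and resuspended in binding buffer. Stained with annexin V-FITC for 15 min, then PI for 5 min, both at 37 °C in the dark. Analysed by flow cytometry.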

TMD8 [7] = assay: Induction of apoptosis in human TMD8 cells assessed as viable cells at 0.5 uM incubated for 24 hrs by AnnexinV-FITC/PE staining based flow cytometry (reference value: 94.2%); type: functional; conditions: read-out: Activity; summary of the method: as §2
TMD8 [8] = assay: Induction of apoptosis in human TMD8 cells assessed as necrotic cells at 0.25 uM incubated for 24 hrs by AnnexinV-FITC/PE staining based flow cytometry (reference value: 0%); type: functional; summary of the method: as §2
TMD8 [9] = assay: Induction of apoptosis in human TMD8 cells assessed as late apoptotic cells at 0.25 uM incubated for 24 hrs by AnnexinV-FITC/PE staining based flow cytometry (reference value: 1.44%); type: functional; summary of the method: as §2
TMD8 [10] = assay: Induction of apoptosis in human TMD8 cells assessed as early apoptotic cells at 0.25 uM incubated for 24 hrs by AnnexinV-FITC/PE staining based flow cytometry (reference value: 4.35%); type: functional; summary of the method: as §2
[11] = target: Tyrosine-protein kinase BTK (Homo sapiens) (UniProt Q06187); assay: Inhibition of BTK (unknown origin) at 500 nM
[12] = target: Cyclin-dependent kinase 1 (Homo sapiens) (UniProt P06493); assay: Inhibition of CDK1 (unknown origin) at 500 nM
[13] = target: T3, Interleukin-1 receptor-associated kinase 4 (Homo sapiens) (UniProt Q9NWZ3); assay: Inhibition of IRAK4 (unknown origin) at 500 nM
T3 sequence (whole entry): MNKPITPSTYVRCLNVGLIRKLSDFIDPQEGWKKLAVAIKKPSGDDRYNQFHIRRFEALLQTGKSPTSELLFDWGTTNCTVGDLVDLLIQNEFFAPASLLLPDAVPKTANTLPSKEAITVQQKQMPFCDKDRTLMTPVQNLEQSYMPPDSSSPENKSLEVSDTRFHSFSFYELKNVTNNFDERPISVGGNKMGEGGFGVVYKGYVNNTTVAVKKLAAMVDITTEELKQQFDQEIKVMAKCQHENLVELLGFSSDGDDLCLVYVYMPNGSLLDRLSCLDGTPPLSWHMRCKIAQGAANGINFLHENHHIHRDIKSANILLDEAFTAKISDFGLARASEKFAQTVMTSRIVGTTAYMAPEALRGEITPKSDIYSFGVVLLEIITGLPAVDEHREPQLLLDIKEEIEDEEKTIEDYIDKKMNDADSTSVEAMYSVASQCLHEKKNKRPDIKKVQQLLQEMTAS

[14] = target: AMP-activated protein kinase, AMPK (Homo sapiens) (UniProt P54646+O43741+P54619+Q9UGJ0+Q9Y478+Q13131+Q9UGI9); assay: Inhibition of AMPK (unknown origin) at 500 nM; type: protein-complex assay
[15] = target: Tyrosine-protein kinase JAK1 (Homo sapiens) (UniProt P23458); assay: Inhibition of JAK1 (unknown origin) at 500 nM
[16] = target: Macrophage colony-stimulating factor 1 receptor (Homo sapiens) (UniProt P07333); assay: Inhibition of CSF1R (unknown origin) at 500 nM
TMD8 [17] = assay: Induction of apoptosis in human TMD8 cells assessed as viable cells at 0.25 uM incubated for 24 hrs by AnnexinV-FITC/PE staining based flow cytometry (reference value: 94.2%); type: functional; conditions: read-out: Activity; summary of the method: as §2
TMD8 [18] = assay: Induction of apoptosis in human TMD8 cells assessed as late apoptotic cells at 0.5 uM incubated for 24 hrs by AnnexinV-FITC/PE staining based flow cytometry (reference value: 1.44%); type: functional; summary of the method: as §2
TMD8 [19] = assay: Induction of apoptosis in human TMD8 cells assessed as necrotic cells at 0.5 uM incubated for 24 hrs by AnnexinV-FITC/PE staining based flow cytometry (reference value: 0%); type: functional; summary of the method: as §2
TMD8 [20] = assay: Induction of apoptosis in human TMD8 cells assessed as viable cells at 1 uM incubated for 24 hrs by AnnexinV-FITC/PE staining based flow cytometry (reference value: 94.2%); type: functional; conditions: read-out: Activity; summary of the method: as §2
TMD8 [21] = assay: Induction of apoptosis in human TMD8 cells assessed as early apoptotic cells at 1 uM incubated for 24 hrs by AnnexinV-FITC/PE staining based flow cytometry (reference value: 4.35%); type: functional; summary of the method: as §2
TMD8 [22] = assay: Induction of apoptosis in human TMD8 cells assessed as late apoptotic cells at 1 uM incubated for 24 hrs by AnnexinV-FITC/PE staining based flow cytometry (reference value: 1.44%); type: functional; summary of the method: as §2
TMD8 [23] = assay: Induction of apoptosis in human TMD8 cells assessed as necrotic cells at 1 uM incubated for 24 hrs by AnnexinV-FITC/PE staining based flow cytometry (reference value: 0%); type: functional; summary of the method: as §2

Tyrosine-protein kinase BTK (Homo sapiens), sequence (Q06187 whole entry): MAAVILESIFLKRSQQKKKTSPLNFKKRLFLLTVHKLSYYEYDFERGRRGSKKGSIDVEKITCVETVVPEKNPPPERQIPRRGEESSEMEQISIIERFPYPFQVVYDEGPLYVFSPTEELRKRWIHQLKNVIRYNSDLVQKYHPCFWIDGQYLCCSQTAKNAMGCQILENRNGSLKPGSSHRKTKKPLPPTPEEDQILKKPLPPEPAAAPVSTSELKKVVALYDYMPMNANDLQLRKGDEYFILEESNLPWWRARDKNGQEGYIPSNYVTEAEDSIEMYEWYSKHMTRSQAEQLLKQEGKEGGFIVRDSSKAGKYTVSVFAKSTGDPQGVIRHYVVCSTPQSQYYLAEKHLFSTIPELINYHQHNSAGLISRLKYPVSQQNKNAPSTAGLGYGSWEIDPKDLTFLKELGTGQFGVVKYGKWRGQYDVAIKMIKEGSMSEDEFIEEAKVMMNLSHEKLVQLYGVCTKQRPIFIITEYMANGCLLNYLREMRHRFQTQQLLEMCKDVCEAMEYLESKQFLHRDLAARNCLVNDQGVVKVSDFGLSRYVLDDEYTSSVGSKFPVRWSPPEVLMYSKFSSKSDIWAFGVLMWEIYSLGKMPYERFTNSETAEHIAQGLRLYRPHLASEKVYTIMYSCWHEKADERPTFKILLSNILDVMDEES
Macrophage colony-stimulating factor 1 receptor (Homo sapiens), sequence (P07333 whole entry): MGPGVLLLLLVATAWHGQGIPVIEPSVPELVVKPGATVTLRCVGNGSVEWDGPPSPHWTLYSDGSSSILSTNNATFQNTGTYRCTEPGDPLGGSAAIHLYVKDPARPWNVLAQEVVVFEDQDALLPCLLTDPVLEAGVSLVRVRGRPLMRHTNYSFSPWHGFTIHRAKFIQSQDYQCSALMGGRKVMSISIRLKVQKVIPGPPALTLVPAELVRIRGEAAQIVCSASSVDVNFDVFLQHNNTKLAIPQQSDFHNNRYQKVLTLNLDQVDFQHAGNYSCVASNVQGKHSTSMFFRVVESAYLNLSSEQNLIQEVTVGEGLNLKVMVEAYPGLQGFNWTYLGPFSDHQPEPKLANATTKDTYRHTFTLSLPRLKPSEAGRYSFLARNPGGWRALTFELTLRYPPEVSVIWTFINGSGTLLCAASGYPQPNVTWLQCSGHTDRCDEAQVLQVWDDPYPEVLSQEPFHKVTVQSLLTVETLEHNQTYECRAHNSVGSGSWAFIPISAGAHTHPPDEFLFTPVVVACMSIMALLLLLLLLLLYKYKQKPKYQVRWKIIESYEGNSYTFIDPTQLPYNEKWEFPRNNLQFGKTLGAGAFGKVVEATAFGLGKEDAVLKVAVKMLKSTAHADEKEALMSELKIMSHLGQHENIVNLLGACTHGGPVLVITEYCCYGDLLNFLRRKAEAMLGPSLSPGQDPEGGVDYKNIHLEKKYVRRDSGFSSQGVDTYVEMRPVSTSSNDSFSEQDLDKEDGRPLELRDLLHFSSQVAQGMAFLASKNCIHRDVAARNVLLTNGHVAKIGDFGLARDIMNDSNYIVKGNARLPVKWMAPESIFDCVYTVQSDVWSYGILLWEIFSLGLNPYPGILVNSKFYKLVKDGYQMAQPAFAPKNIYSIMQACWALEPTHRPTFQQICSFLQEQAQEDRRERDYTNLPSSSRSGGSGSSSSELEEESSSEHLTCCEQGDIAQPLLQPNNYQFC
Tyrosine-protein kinase JAK1 (Homo sapiens), sequence (P23458 whole entry): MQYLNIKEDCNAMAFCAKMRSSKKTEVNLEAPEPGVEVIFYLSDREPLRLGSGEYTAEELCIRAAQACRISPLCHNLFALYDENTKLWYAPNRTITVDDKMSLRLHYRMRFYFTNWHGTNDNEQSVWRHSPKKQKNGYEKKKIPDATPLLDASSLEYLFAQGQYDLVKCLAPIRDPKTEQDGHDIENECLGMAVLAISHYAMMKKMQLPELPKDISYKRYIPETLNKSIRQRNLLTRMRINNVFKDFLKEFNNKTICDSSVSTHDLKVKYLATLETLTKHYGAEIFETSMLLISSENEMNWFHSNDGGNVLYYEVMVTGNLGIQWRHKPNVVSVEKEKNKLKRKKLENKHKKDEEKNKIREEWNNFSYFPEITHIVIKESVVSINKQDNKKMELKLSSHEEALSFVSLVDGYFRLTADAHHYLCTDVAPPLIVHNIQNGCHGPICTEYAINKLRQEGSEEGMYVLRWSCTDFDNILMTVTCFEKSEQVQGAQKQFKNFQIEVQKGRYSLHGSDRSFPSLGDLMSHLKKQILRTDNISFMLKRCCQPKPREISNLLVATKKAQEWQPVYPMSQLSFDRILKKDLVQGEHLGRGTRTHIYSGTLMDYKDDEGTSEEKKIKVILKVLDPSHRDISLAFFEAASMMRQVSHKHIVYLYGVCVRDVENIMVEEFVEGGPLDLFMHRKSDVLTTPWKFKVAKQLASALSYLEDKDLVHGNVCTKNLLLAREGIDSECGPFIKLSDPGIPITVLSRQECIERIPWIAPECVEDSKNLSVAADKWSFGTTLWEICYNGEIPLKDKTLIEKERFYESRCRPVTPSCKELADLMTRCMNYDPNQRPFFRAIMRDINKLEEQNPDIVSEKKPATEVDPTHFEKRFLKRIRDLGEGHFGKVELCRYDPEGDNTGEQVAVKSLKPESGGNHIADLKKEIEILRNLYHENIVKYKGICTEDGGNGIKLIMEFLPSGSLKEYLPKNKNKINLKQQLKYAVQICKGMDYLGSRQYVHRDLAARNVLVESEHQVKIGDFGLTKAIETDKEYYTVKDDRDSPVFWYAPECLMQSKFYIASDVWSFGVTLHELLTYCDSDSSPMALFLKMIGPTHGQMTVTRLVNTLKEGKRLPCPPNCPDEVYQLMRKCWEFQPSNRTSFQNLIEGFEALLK
Cyclin-dependent kinase 1 (Homo sapiens), sequence (P06493 whole entry, looked up): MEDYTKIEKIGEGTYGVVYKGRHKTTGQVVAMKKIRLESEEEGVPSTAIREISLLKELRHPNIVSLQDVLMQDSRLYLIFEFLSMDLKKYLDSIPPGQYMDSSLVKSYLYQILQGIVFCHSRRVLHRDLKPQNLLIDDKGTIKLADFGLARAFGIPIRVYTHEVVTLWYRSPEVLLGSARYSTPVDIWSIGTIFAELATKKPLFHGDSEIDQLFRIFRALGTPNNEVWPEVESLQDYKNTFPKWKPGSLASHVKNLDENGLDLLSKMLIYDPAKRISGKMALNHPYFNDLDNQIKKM

Compound | IC50 [1] | IC50 [2] | IC50 (TMD8 [3]) | IC50 (DOHH-2) | inhibition [4] | inhibition [5] | also measured
N[C@H]1CCCN(C(=O)c2ccc(-c3cn4c(-c5ccc6cnccc6c5)cnc4cn3)cc2)C1 | 27.3 nM | 19.4 nM | 2560 nM | 5190 nM |  |  | 
O=C(c1ccc(-c2ccc3ncc(-c4ccc5cnccc5c4)n3c2)cc1)N1CCOCC1 | 7 nM | 25.7 nM |  |  | 93.7% | 106% | 
O=C(c1ccc(-c2ccc3ncc(-c4cnc5ccccc5c4)n3c2)cc1)N1CCOCC1 | 154 nM | 636 nM |  |  | 71% | 21% | 
O=C(c1ccc(-c2ccc3ncc(-c4ccc5ncccc5c4)n3c2)cc1)N1CCC(N2CCCCC2)CC1 |  |  |  |  | 62.8% | 2.41% | 
O=C(c1ccc(-c2ccc3ncc(-c4ccc5ncccc5c4)n3c2)cc1)N1CCNCC1 |  |  |  |  | 73.5% | 49.9% | 
N[C@@H]1CCCN(C(=O)c2ccc(-c3ccc4ncc(-c5ccc6cnccc6c5)n4n3)cc2)C1 | 9.4 nM | 6.6 nM | 2420 nM | 400 nM |  |  | 
O=C(c1ccc(-c2ccc3ncc(-c4cnc5ccccc5c4)n3c2)cc1)N1CCC(N2CCOCC2)CC1 |  |  |  |  | 40.6% | 18.7% | 
N[C@H]1CCCN(C(=O)c2ccc(-c3ccc4ncc(-c5ccc6cnccc6c5)n4c3)cc2)C1 | 2.5 nM | 2.5 nM | 3460 nM | 6730 nM |  |  | 
O=C(c1ccc(-c2ccc3ncc(-c4cnc5ccccc5c4)n3c2)cc1)N1CCNCC1 | 67.6 nM | 51.2 nM |  |  | 70.7% | 68.1% | 
O=C(c1ccc(-c2ccc3ncc(-c4ccc5ncccc5c4)n3c2)cc1)N1CCC(N2CCOCC2)CC1 |  |  |  |  | 49.8% | 34.9% | 
NC1CCN(C(=O)c2ccc(-c3ccc4ncc(-c5ccc6cnccc6c5)n4c3)cc2)CC1 | 5.2 nM | 16.8 nM | 2060 nM | 8300 nM |  |  | 
N[C@H]1CCCN(C(=O)c2ccc(-c3ccc4ncc(-c5ccc6cnccc6c5)n4n3)cc2)C1 | 2.3 nM | 3.4 nM | 390 nM | 409 nM | 103% | 97.3% | Activity (TMD8 [6]): 9.42%; viability at 0.5 µM (TMD8 [7]): 44.6%; Activity (TMD8 [8]): 0%; Activity (TMD8 [9]): 19.8%; Activity (TMD8 [10]): 30%; inhibition [11]: 4.1%; inhibition [12]: 5.01%; inhibition [13]: 22.3%; inhibition [14]: 10.2%; inhibition [15]: 6.5%; inhibition [16]: 11.6%; viability at 0.25 µM (TMD8 [17]): 50.2%; Activity (TMD8 [18]): 45.9%; Activity (TMD8 [19]): 0.037%; viability at 1 µM (TMD8 [20]): 12.5%; Activity (TMD8 [21]): 9.3%; Activity (TMD8 [22]): 78.2%; Activity (TMD8 [23]): 0%
O=C(c1ccc(-c2ccc3ncc(-c4ccc5cnccc5c4)n3c2)cc1)N1CCC(N2CCCCC2)CC1 | 2.4 nM | 1.5 nM | 4010 nM | 3820 nM | 92.9% | 74.7% | 
NC1CCN(C(=O)c2ccc(-c3ccc4ncc(-c5ccc6cnccc6c5)n4n3)cc2)CC1 | 14.5 nM | 15.7 nM | 2080 nM | 541 nM |  |  | 
N#Cc1ccc(-c2cnc3ccc(-c4ccc(C(=O)N5CCOCC5)cc4)cn23)cc1 [TINODASERTIB] |  |  | 2140 nM | 1620 nM |  |  | 
N[C@@H]1CCCN(C(=O)c2ccc(-c3ccc4ncc(-c5ccc6cnccc6c5)n4c3)cc2)C1 | 7.7 nM | 8.9 nM | 2300 nM | 6280 nM |  |  | 
O=C(c1ccc(-c2ccc3ncc(-c4ccc5cnccc5c4)n3c2)cc1)N1CCC(N2CCOCC2)CC1 | 4 nM | 3.2 nM | 4260 nM | 7550 nM | 87.8% | 77.7% | 
O=C(c1ccc(-c2ccc3ncc(-c4ccc5ncccc5c4)n3c2)cc1)N1CCOCC1 | 371 nM | 216 nM |  |  | 74.7% | 64% | 
O=C(c1ccc(-c2ccc3ncc(-c4cnc5ccccc5c4)n3c2)cc1)N1CCC(N2CCCCC2)CC1 |  |  |  |  | 71% | 48.8% | 
N[C@@H]1CCCN(C(=O)c2ccc(-c3cn4c(-c5ccc6cnccc6c5)cnc4cn3)cc2)C1 | 42 nM | 26.7 nM | 3100 nM | 3250 nM |  |  | 
NC1CCN(C(=O)c2ccc(-c3cn4c(-c5ccc6cnccc6c5)cnc4cn3)cc2)CC1 | 32.1 nM | 18.5 nM | 7570 nM | 12000 nM |  |  | 
O=C(c1ccc(-c2ccc3ncc(-c4ccc5cnccc5c4)n3c2)cc1)N1CCNCC1 | 9.4 nM | 2.9 nM | 6640 nM | 8680 nM | 98.7% | 77.7% | 
